This passage reports IC50 and inhibition results from ChEMBL document CHEMBL1799953, “Backbone cyclic peptide inhibitors of protein kinase B (PKB/Akt)” (J Med Chem, 2011).

Test [1] addresses T1, RAC-alpha serine/threonine-protein kinase (Homo sapiens, UniProt P31749). The test is described as follows: Inhibition of Akt using RPRTSSF peptide and [gamma32]ATP by cell-free radioactive assay. A digest of the protocol: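 Same reaction: HisΔPHPKBEEEFlag (0.005 units), 50 mM Hepes pH 7.4, 0.1 mM EGTA, 0.1% 2-mercaptoethanol, 10 mM magnesium acetate, 3 μM RPRTSSF, 10 μM [γ32P]ATP. Peptide stock concentration determined by UV spectrophotometry; reference peptide run in every assay.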

In test [2] the target is T1, RAC-alpha serine/threonine-protein kinase. Kind of test: Inhibition of Akt using RPRTSSF peptide and [gamma32]ATP at 0.625 uM by cell-free radioactive assay relative to control.

One may read the IC50 as the concentration that inhibits the measured activity by half. What is called inhibition is the share of the control response that was lost under treatment.

*1 amine or outer side, *2 acyl side, *3 side chain or, on linkers, in order; H or OH if unused. Where a SMILES comes first, the peptide text is derived from it. Bridges are numbered along the chain shown (N, C = ends). [ ]: non-standard residue; d: D form. N(6-aminohexyl)Gly = O=C(CN(CCCCCCN[*:3])[*:1])[*:2]; NGly(3-aminopropyl) = O=C(CN(CCCN[*:3])[*:1])[*:2]; N(2-Aminoethyl)Gly = O=C(CN(CCN[*:3])[*:1])[*:2]; Gly(N-(CH2)6NH2) = NCCCCCCNCC(=O)O; Gly(N(CH2)3NH2) = NCCCNCC(=O)O; hLeu = CC(C)CC[C@H](N)C(=O)O; Nva = CCC[C@H](N)C(=O)O; Dap = NC[C@H](N)C(=O)O; CO = O=C([*:1])[*:2]; Nlys = NCCCCNCC(=O)O

T1 sequence (P31749 whole entry): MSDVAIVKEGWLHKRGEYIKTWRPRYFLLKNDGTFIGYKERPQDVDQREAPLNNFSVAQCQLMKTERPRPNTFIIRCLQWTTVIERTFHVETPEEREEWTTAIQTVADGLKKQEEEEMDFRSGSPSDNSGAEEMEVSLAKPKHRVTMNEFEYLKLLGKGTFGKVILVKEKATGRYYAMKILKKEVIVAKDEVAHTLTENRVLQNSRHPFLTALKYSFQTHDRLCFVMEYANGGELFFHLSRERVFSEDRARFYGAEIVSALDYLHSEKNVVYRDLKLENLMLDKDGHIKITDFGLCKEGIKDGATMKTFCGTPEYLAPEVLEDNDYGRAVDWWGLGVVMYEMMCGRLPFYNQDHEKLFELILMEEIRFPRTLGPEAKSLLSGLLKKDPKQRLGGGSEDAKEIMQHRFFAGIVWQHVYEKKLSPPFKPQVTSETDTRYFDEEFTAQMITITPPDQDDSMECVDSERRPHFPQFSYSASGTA

As to `CCC[C@H](NC(=O)[C@H](CCCNC(=N)N)NC(=O)CN(CCCN)C(=O)[C@@H](N)CCCNC(=N)N)C(=O)N[C@@H](Cc1ccc(O)cc1)C(=O)N[C@@H](CN)C(=O)N[C@@H](CCC(C)C)C(=O)N(CCCN)CC(N)=O` (H-R[Gly(N(CH2)3NH2)]R[Nva]Y[Dap][hLeu][Gly(N(CH2)3NH2)]-NH2), in test [1], the IC50 came to 130 nM. Further, the inhibition in test [2] turned out to be 90%. `CCC[C@H](NC(=O)[C@H](CCCNC(=N)N)NC(=O)CN(CCCN)C(=O)[C@@H](N)CCCNC(=N)N)C(=O)N[C@@H](Cc1ccc(O)cc1)C(=O)N[C@@H](CN)C(=O)N[C@@H](CCC(C)C)C(=O)N(CCCCN)CC(N)=O` (H-R[Gly(N(CH2)3NH2)]R[Nva]Y[Dap][hLeu][Nlys]-NH2): the IC50 in test [1] was determined as 128 nM. For the same molecule, the inhibition in test [2] was determined as 96%. Consider `CCC[C@H](NC(=O)[C@H](CCCNC(=N)N)NC(=O)CN(CCCCCCN)C(=O)[C@@H](N)CCCNC(=N)N)C(=O)N[C@@H](Cc1ccc(O)cc1)C(=O)N[C@@H](CN)C(=O)N[C@@H](CCC(C)C)C(=O)N(CCCN)CC(N)=O` (H-R[Gly(N-(CH2)6NH2)]R[Nva]Y[Dap][hLeu][Gly(N(CH2)3NH2)]-NH2), for which, in test [1], the IC50 was found to be 110 nM. For the same molecule, in test [2], the inhibition is 87%. Turning to `CCC[C@H](NC(=O)[C@H](CCCNC(=N)N)NC(=O)CN(CCCCN)C(=O)[C@@H](N)CCCNC(=N)N)C(=O)N[C@@H](Cc1ccc(O)cc1)C(=O)N[C@@H](CN)C(=O)N[C@@H](CCC(C)C)C(=O)N(CCCN)CC(N)=O` (H-R[Nlys]R[Nva]Y[Dap][hLeu][Gly(N(CH2)3NH2)]-NH2), in test [1], the IC50 came to 150 nM. The inhibition in test [2] worked out at 91%. For the molecule `CCC[C@H](NC(=O)[C@H](CCCNC(=N)N)NC(=O)CN(CCCCN)C(=O)[C@@H](N)CCCNC(=N)N)C(=O)N[C@@H](Cc1ccc(O)cc1)C(=O)N[C@@H](CN)C(=O)N[C@@H](CCC(C)C)C(=O)N(CCCCCCN)CC(N)=O` (H-R[Nlys]R[Nva]Y[Dap][hLeu][Gly(N-(CH2)6NH2)]-NH2), the inhibition in test [2] was 60%. Turning to `CCC[C@H](NC(=O)[C@H](CCCNC(=N)N)NC(=O)CN(CCCCN)C(=O)[C@@H](N)CCCNC(=N)N)C(=O)N[C@@H](Cc1ccc(O)cc1)C(=O)N[C@@H](CN)C(=O)N[C@@H](CCC(C)C)C(=O)N(CCCCN)CC(N)=O` (H-R[Nlys]R[Nva]Y[Dap][hLeu][Nlys]-NH2), in test [1], the IC50 was 130 nM. Also, the inhibition in test [2] was 91%.

As to `CCC[C@@H]1NC(=O)[C@H](CCCNC(=N)N)NC(=O)CNCCNC(=O)NCCN(CC(N)=O)C(=O)[C@H](CCC(C)C)NC(=O)[C@H](CN)NC(=O)[C@H](Cc2ccc(O)cc2)NC1=O` (H-[N(2-Aminoethyl)Gly]R[Nva]Y[Dap][hLeu][N(2-Aminoethyl)Gly]-NH2; linker 1-7 via CO), in test [1], the IC50 worked out at 390 nM. The inhibition in test [2] was 64%. Consider `CCC[C@@H]1NC(=O)[C@H](CCCNC(=N)N)NC(=O)CNCCCCCCNC(=O)NCCN(CC(N)=O)C(=O)[C@H](CCC(C)C)NC(=O)[C@H](CN)NC(=O)[C@H](Cc2ccc(O)cc2)NC1=O` (H-[N(6-aminohexyl)Gly]R[Nva]Y[Dap][hLeu][N(2-Aminoethyl)Gly]-NH2; linker 1-7 via CO), for which the inhibition in test [2] worked out at 26%. Turning to `CCC[C@@H]1NC(=O)[C@H](CCCNC(=N)N)NC(=O)CNCCCNC(=O)NCCN(CC(N)=O)C(=O)[C@H](CCC(C)C)NC(=O)[C@H](CN)NC(=O)[C@H](Cc2ccc(O)cc2)NC1=O` (H-[NGly(3-aminopropyl)]R[Nva]Y[Dap][hLeu][N(2-Aminoethyl)Gly]-NH2; linker 1-7 via CO), the IC50 in test [1] came out at 240 nM. For the same molecule, the inhibition in test [2] was 84%.

Take `CCC[C@@H]1NC(=O)[C@H](CCCNC(=N)N)NC(=O)CNCCCCNC(=O)NCCN(CC(N)=O)C(=O)[C@H](CCC(C)C)NC(=O)[C@H](CN)NC(=O)[C@H](Cc2ccc(O)cc2)NC1=O` (H-[Nlys]R[Nva]Y[Dap][hLeu][N(2-Aminoethyl)Gly]-NH2; linker 1-7 via CO): the inhibition in test [2] is 32%.
